# From ChEMBL document CHEMBL1143122, “Novel analogs of D-e-MAPP and B13. Part 1: synthesis and evaluation as potential anticancer agents” (Bioorg Med Chem, 2008)
# Assays:
# T47D = assay: Antiproliferative activity against human T47D cells after 48 hrs; format: functional
# In short: (§1)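 NCI 60-cell-line screen. Lines grown in RPMI 1640 with 5% fetal bovine serum and 2 mM L-glutamine, plated at 5,000–40,000 cells/well according to doubling time, left 24 h at 37 °C in 5% CO2. Drug stocks in DMSO at 400-fold the top final concentration. Five 10-fold dilutions, 10−4 to 10−8 M, incubated 48 h. Growth read spectrophotometrically as net protein; GI50 taken as 50% reduction.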
# SF-539 = assay: Antiproliferative activity against human SF539 cells after 48 hrs; format: functional; conditions: SF-539, 48 h
# In short: (§2)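 NCI 60-cell screen. Cells were grown in RPMI 1640 with 5% FBS and 2 mM L-glutamine, then plated at 5,000–40,000 cells/well according to doubling time and preincubated for 24 h at 37 °C in 5% CO2. Compounds were dissolved in DMSO at 400× the top final concentration and tested at five 10-fold dilutions from 10−4 to 10−8 M for 48 h. Growth was read spectrophotometrically; GI50 is 50% net protein reduction.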
# HOP-92 = assay: Antiproliferative activity against human HOP92 cells after 48 hrs; format: functional; conditions: HOP-92, 48 h; in short: as §2
# SF-268 = assay: Antiproliferative activity against human SF268 cells after 48 hrs; format: functional; conditions: SF-268, 48 h; in short: as §2
# MOLT-4 = assay: Antiproliferative activity against human MOLT4 cells after 48 hrs; format: functional; conditions: MOLT-4, 48 h; in short: as §2
# HCC 2998 = assay: Antiproliferative activity against human HCC2998 cells after 48 hrs; format: functional; conditions: HCC 2998, 48 h; in short: as §2
# K562 = assay: Antiproliferative activity against human K562 cells after 48 hrs; format: functional; conditions: K562, 48 h; in short: as §2
# [1] = Antiproliferative activity against human NCI-ADR-RES cells after 48 hrs; format: functional; in short: as §2
# IGROV-1 = assay: Antiproliferative activity against human IGROV1 cells after 48 hrs; format: functional; conditions: IGROV-1, 48 h; in short: as §2
# RPMI-8226 = assay: Antiproliferative activity against human RPMI8226 cells after 48 hrs; format: functional; conditions: RPMI-8226, 48 h; in short: as §2
# SN12C = assay: Antiproliferative activity against human SN12C cells after 48 hrs; format: functional; in short: as §2
# A498 = assay: Antiproliferative activity against human A498 cells after 48 hrs; format: functional; conditions: A498, 48 h; in short: as §2
# BT-549 = assay: Antiproliferative activity against human BT549 cells after 48 hrs; format: functional; conditions: BT-549, 48 h; in short: as §2
# OVCAR-8 = assay: Antiproliferative activity against human OVCAR8 cells after 48 hrs; format: functional; conditions: OVCAR-8, 48 h; in short: as §2
# SW-620 = assay: Antiproliferative activity against human SW620 cells after 48 hrs; format: functional; conditions: SW-620, 48 h; in short: as §1
# TK-10 = assay: Antiproliferative activity against human TK10 cells after 48 hrs; format: functional; conditions: TK-10, 48 h; in short: as §1
# UACC-257 = assay: Antiproliferative activity against human UACC257 cells after 48 hrs; format: functional; conditions: UACC-257, 48 h; in short: as §1
# [2] = Antiproliferative activity against human HL60(TB) cells after 48 hrs; format: functional, HL-60(TB); conditions: HL-60, 48 h
# In short: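 NCI 60-line panel screen: cells grown in RPMI 1640 with 5% fetal bovine serum and 2 mM L-glutamine, plated at 5,000–40,000 cells/well by doubling time, and preincubated 24 h at 37 °C in 5% CO2. Drugs were solubilised in DMSO at 400-fold the final maximum and tested at five 10-fold dilutions from 10−4 to 10−8 M for 48 h. Net protein was read spectrophotometrically, and the concentration giving 50% reduction was reported as log10 GI50.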
# HT-29 = assay: Antiproliferative activity against human HT29 cells after 48 hrs; format: functional; conditions: HT-29, 48 h; in short: as §2
# M14 = assay: Antiproliferative activity against human M14 cells after 48 hrs; format: functional; conditions: M14, 48 h; in short: as §2
# SK-OV-3 = assay: Antiproliferative activity against human SKOV3 cells after 48 hrs; format: functional; conditions: SK-OV-3, 48 h; in short: as §2
# MCF7 = assay: Drug level in human MCF7 cells at 10 uM per 10^6 cells after 0.5 hrs; format: ADME, cell-based; conditions: mcf7, 0.5 h
# In short: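 MCF7 cells kept in RPMI 1640 with 10% fetal calf serum at 37 °C, 5% CO2, then treated with 10 μM analog. Intracellular analog measured over time by HPLC-MS in positive-ion MRM mode. Quantified against calibration curves made by spiking an artificial matrix with standards plus internal standard, using analyte/IS peak-area ratios and linear regression. Reported as pmol per 1×10^6 cells.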
# Hs-578T = assay: Antiproliferative activity against human HS578T cells after 48 hrs; format: functional; in short: as §2
# HOP-62 = assay: Antiproliferative activity against human HOP62 cells after 48 hrs; format: functional; conditions: HOP-62, 48 h; in short: as §2
# A549 = assay: Antiproliferative activity against human A549 cells after 48 hrs; format: functional; conditions: A549, 48 h; in short: as §2
# NCI-H23 = assay: Antiproliferative activity against human NCI-H23 cells after 48 hrs; format: functional; conditions: NCI-H23, 48 h; in short: as §2
# SNB-75 = assay: Antiproliferative activity against human SNB75 cells after 48 hrs; format: functional; conditions: SNB-75, 48 h; in short: as §2
# [3] = read-out: Log LC50 (the source's name) (converted)
smiles,measurement,setting,value
CCCCCCCCCCCCCCN[C@H](C)[C@@H](O)c1ccccc1.Cl,GI50,T47D,2.29 µM
same,CC50,T47D; [3],7.76 µM
same,TGI,T47D; read-out: Log TGI (converted),4.17 µM
same,GI50,SF-539,1.35 µM
same,LC50,SF-539,5.5 µM
same,TGI,SF-539; read-out: Log TGI (converted),2.69 µM
same,GI50,HOP-92,1.55 µM
same,LC50,HOP-92,5.89 µM
same,TGI,HOP-92; read-out: Log TGI (converted),3.02 µM
same,GI50,SF-268,1.78 µM
same,LC50,SF-268,6.76 µM
same,TGI,SF-268; read-out: Log TGI (converted),3.47 µM
same,GI50,MOLT-4,0.871 µM
same,LC50,MOLT-4,4.9 µM
same,TGI,MOLT-4; read-out: Log TGI (converted),2.19 µM
same,GI50,HCC 2998,1.86 µM
same,CC50,HCC 2998; [3],6.46 µM
same,TGI,HCC 2998; read-out: Log TGI (converted),3.47 µM
same,GI50,K562,1.41 µM
same,LC50,K562,5.62 µM
same,TGI,K562; read-out: Log TGI (converted),2.82 µM
same,GI50,[1],1.82 µM
same,TGI,[1]; read-out: Log TGI (converted),3.55 µM
same,GI50,IGROV-1,1.62 µM
same,LC50,IGROV-1,5.75 µM
same,TGI,IGROV-1; read-out: Log TGI (converted),3.09 µM
same,GI50,RPMI-8226,3.39 µM
same,CC50,RPMI-8226; [3],7.24 µM
same,TGI,RPMI-8226; read-out: Log TGI (converted),3.63 µM
same,GI50,SN12C,1.78 µM
same,LC50 (50% net cell kill),SN12C,6.76 µM
same,TGI,SN12C; read-out: Log TGI (converted),3.47 µM
same,GI50,A498,3.16 µM
same,CC50,A498; [3],74.1 µM
same,TGI,A498; read-out: Log TGI (converted),6.46 µM
same,GI50,BT-549,1.12 µM
same,LC50,BT-549,5.01 µM
same,TGI,BT-549; read-out: Log TGI (converted),2.4 µM
same,GI50,OVCAR-8,1.82 µM
same,TGI,OVCAR-8; read-out: Log TGI (converted),3.8 µM
same,GI50,SW-620,2.14 µM
same,LC50 (concentration killing 50% of cells),SW-620,7.94 µM
same,TGI,SW-620; read-out: Log TGI (converted),4.17 µM
same,GI50,TK-10,1.86 µM
same,CC50,TK-10; [3],5.75 µM
same,TGI,TK-10; read-out: Log TGI (converted),3.31 µM
same,GI50,UACC-257,1.66 µM
same,CC50,UACC-257; [3],6.46 µM
same,TGI,UACC-257; read-out: Log TGI (converted),3.31 µM
same,GI50,[2],0.0871 µM
same,LC50,[2],6.61 µM
same,TGI,[2]; read-out: Log TGI (converted),2.51 µM
same,GI50,HT-29,1.78 µM
same,LC50,HT-29,5.75 µM
same,TGI,HT-29; read-out: Log TGI (converted),3.24 µM
same,GI50,M14,1.86 µM
same,LC50,M14,6.17 µM
same,TGI,M14; read-out: Log TGI (converted),3.39 µM
same,GI50,SK-OV-3,2.34 µM
same,CC50,SK-OV-3; [3],9.77 µM
same,TGI,SK-OV-3; read-out: Log TGI (converted),4.79 µM
same,Drug uptake,MCF7,3600 pmol
same,GI50,Hs-578T,2.51 µM
same,LC50,Hs-578T,46.8 µM
same,TGI,Hs-578T; read-out: Log TGI (converted),5.5 µM
same,GI50,HOP-62,1.86 µM
same,CC50,HOP-62; [3],5.89 µM
same,TGI,HOP-62; read-out: Log TGI (converted),3.31 µM
same,GI50,A549,1.74 µM
same,CC50,A549; [3],6.31 µM
same,TGI,A549; read-out: Log TGI (converted),3.31 µM
same,GI50,NCI-H23,2.14 µM
same,CC50,NCI-H23; [3],7.94 µM
same,TGI,NCI-H23; read-out: Log TGI (converted),4.07 µM
same,GI50,SNB-75,2.09 µM
same,CC50,SNB-75; [3],7.08 µM
same,TGI,SNB-75; read-out: Log TGI (converted),3.89 µM
